From ChEMBL document CHEMBL1126156, “Multivariate analysis by the minimum spanning tree method of the structural determinants of diphenylethylenes and triphenylacrylonitriles implicated in estrogen receptor binding, protein kinase C activity, and MCF7 cell proliferation” (J Med Chem, 1992)

How the values were obtained:
[1] = molecular target: T1, Protein kinase C, PKC; classical (Rattus norvegicus) (UniProt P05696+P68403+P63319); test: Percent stimulation or inhibition of protein kinase C with [Ca2+] for phosphatidylserine (PS); assay type: protein assay
In short: (§1)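 Purified type III (α) PKC from rat brain soluble fraction. Substrate calf thymus H1 histone with 0.1 mM Ca2+, 5 mM magnesium acetate, 10 μM [32P]ATP and 2 μg/mL phosphatidylserine, no diolein. Most compounds at 10⁻⁴ M, given as percent of control activity.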

MCF7S [2] = test: Cytotoxic effect on MCF-7 cell proliferation; assay type: functional; conditions: Homo sapiens
In short: (§2)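 MCF-7 cells in phenol red-free charcoal-treated medium given 10⁻⁶ M E2 plus test compound (3–10 μM), 6 days of growth. DNA expressed as percent of E2-treated cells. IC30 is the concentration giving 30% inhibition. Percent inhibition taken at 10⁻⁵ M, or at 10⁻⁶ M in a second series. Means of two experiments.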

MCF7S [3] = test: Agonist activity against MCF-7 cell proliferation; assay type: functional, cell-based; conditions: Homo sapiens
In short: (§3)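 MCF-7 cells grown in phenol red-free medium with 5% dextran-coated charcoal-treated serum, tested 10 pM to 1 μM. DNA content read after growth. Agonism expressed relative to the maximum response with E2 (=100%), whatever the concentration. EC50 (50% of maximum response) taken from two separate experiments.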

BT-20 [4] = test: (§4) Cytotoxic effect on ER-negative BT20 cell proliferation; assay type: functional, Homo sapiens; design: concentration or dose not given beside the values
In short: (§5)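 ER-negative BT20 cells, no E2, test compound at 3–10 μM for 6 days. DNA read as percent of untreated control. IC30 is the concentration inhibiting growth by 30%; percent inhibition taken at 10⁻⁵ M. Means of two experiments, triplicate wells.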

MCF7S [5] = test: Agonistic activity in MCF-7 cell proliferation.; assay type: functional, Homo sapiens; in short: as §3
MCF7S [6] = test: Cytostatic activity against MCF-7 cell proliferation.; assay type: functional, Homo sapiens; design: concentration or dose not given beside the values; in short: as §2
[7] = molecular target: Estrogen receptor (Bos taurus) (UniProt Q9XSB5+P49884); test: Relative binding affinity for calf uterus estrogen receptor after 2 hr at 0 degree C; assay type: protein assay
In short: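 Calf uterus cytosol ER incubated 2 h at 0 °C with [6,7-3H]-17β-estradiol and competitor. RBA given relative to estradiol (=100%), mean of at least four determinations.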

Rattus norvegicus [8] = organism: Rattus norvegicus; test: Percent stimulation or inhibition of protein kinase C III activity for protamine sulfate in the presence of EGTA.; design: concentration or dose not given beside the values; conditions: values are per cent of control
In short: (§6)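 Rat brain type III (α) PKC, purified, with protamine sulfate as substrate and 0.5 mM EGTA in place of Ca2+, phosphatidylserine and diolein; 5 mM magnesium acetate, 10 μM [32P]ATP. Most compounds at 10⁻⁴ M; percent of control activity.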

MCF7S [9] = test: (§7) Antagonist activity against MCF-7 cell proliferation; assay type: functional, Homo sapiens
In short: (§8)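 Phenol red-free MCF-7 cultures with 5% dextran-coated charcoal-treated serum, stimulated by 0.1 nM E2. Proliferation read as DNA content after 8 days relative to E2 alone. Percent antagonism is the inhibition at 10⁻⁶ M test compound versus 10⁻¹⁰ M E2. IC50 (50% of maximum response) from two separate experiments.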

BT-20 [10] = test: as §4; assay type: functional; conditions: Homo sapiens; in short: as §5
[11] = molecular target: T1, Protein kinase C, PKC; classical (Rattus norvegicus); test: The percent stimulation or inhibition of protein kinase C III activity was determined for phosphatidylserine (PS) and diolein(PS+DO) in the presence of [Ca2+]; assay type: protein assay; design: concentration or dose not given beside the values; conditions: values are per cent of control
In short: (§9)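 Type III (α) PKC purified from rat brain soluble fraction, assayed with calf thymus H1 histone, 0.1 mM Ca2+, 5 mM magnesium acetate, 10 μM [32P]ATP, 2 μg/mL phosphatidylserine plus 0.2 μg/mL diolein. Compounds mostly at 10⁻⁴ M; activity expressed as percent of control.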

[12] = molecular target: T1, Protein kinase C, PKC; classical (Rattus norvegicus); test: (§10) Percent stimulation or inhibition of protein kinase C with [Ca2+] for phosphatidylserine and diolein(PS+DO); assay type: protein assay; conditions: for residual activity: values are per cent of control; in short: as §9
[13] = molecular target: T1, Protein kinase C, PKC; classical (Rattus norvegicus); test: as §10; assay type: protein assay; design: concentration or dose not given beside the values; conditions: values are per cent of control; in short: as §9
MCF7S [14] = test: as §7; assay type: functional, cell-based; conditions: Homo sapiens; in short: as §8
[15] = molecular target: T1, Protein kinase C, PKC; classical (Rattus norvegicus); test: Percent stimulation or inhibition of protein kinase C III activity for phosphatidylserine (PS) in the presence of [Ca2+].; assay type: protein assay; design: concentration or dose not given beside the values; conditions: values are per cent of control; in short: as §1
MCF7S [16] = test: Cytostatic activity against MCF-7 cell proliferation; assay type: functional, Homo sapiens
In short: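 MCF7 (ER-positive) human breast cancer cells grown in 24-well plates in phenol red-free medium with 5% dextran-coated charcoal, with 10⁻⁶ M E₂ added. Cells exposed to compound for 6 days, then DNA measured and expressed as percent of E₂-alone DNA. Triplicate wells per experiment; values are means of two experiments.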

Rattus norvegicus [17] = organism: Rattus norvegicus; test: Percent stimulation or inhibition of protein kinase C with EGTA for protamine sulfate; conditions: concentration not given here; in short: as §6

Row | SMILES | residual activity ([1]; values are per cent of control) [%] | IC30 (MCF7S [2]) [µM] | EC50 (MCF7S [3]) [µM] | Inhibition (BT-20 [4]) [%] | Agonism (MCF7S [5]) [%] | Inhibition (MCF7S [6]) [%] | RBA [7] [%] | residual activity (Rattus norvegicus [8]) [%] | Antagonism (MCF7S [9]) [%] | IC30 (BT-20 [10]) [µM] | residual activity [11] [%] | residual activity [12] [%] | residual activity [13] [%] | IC50 (MCF7S [14]) [µM] | residual activity [15] [%] | Inhibition (MCF7S [16]) [%] | inhibition ([12]; concentration not given here) [%] | inhibition (Rattus norvegicus [17]) [%] | residual activity [1] [%]
1 | CC(C)N(CCOc1ccc(C(C#N)=C(c2ccccc2)c2ccccc2)cc1)C(C)C | 46 | 10 | 0.011 | 36 | 93 | 30 | 0.1 | 103 | 10 | 9 | 23 | – | – | – | – | – | – | – | –
2 | Cc1ccc(/C(=C(\C#N)c2ccc(O)cc2)c2ccc(O)cc2)cc1 | 88 | – | – | – | 73 | 54 | – | – | – | – | – | 68 | 68 | – | – | – | – | – | –
3 | CC(C)N(CCOc1ccc(C(=C(C#N)c2ccccc2)c2ccc(OCCN(C(C)C)C(C)C)cc2)cc1)C(C)C | – | 2.7 | 0.00084 | 89 | 29 | 97 | 0.03 | 85 | 79 | 3.2 | 8 | – | – | 0.325 | 18 | – | – | – | –
4 | CC/C(=C(/c1ccc(O)cc1)c1ccc(OCCN(C)C)cc1)c1ccccc1 | – | – | – | – | 61 | – | – | 100 | – | – | 14 | – | – | – | 32 | 74 | – | – | –
5 | CC(C)C(Cl)=C(c1ccc(O)cc1)c1ccc(O)cc1 | – | – | 0.00016 | 45 | 96 | 30 | 70 | 85 | 12 | 7.6 | 83 | – | – | – | – | – | – | – | –
6 | CCN(CC)CCOc1ccc(C(C#N)=C(c2ccc(O)cc2)c2ccc(O)cc2)cc1 | – | 6 | 0.0008 | 50 | 45 | 68 | – | 105 | 50 | 3 | 0 | – | – | 0.2 | 7 | – | – | – | –
7 | CN(C)c1ccc(C(=C(C#N)c2ccccc2)c2ccc(N(C)C)cc2)cc1 | – | – | – | – | 85 | 48 | – | 88 | – | – | – | – | – | – | – | – | 57 | 88 | –
8 | CC(C)CCOc1ccc(C(=C(C#N)c2ccccc2)c2ccc(OCCC(C)C)cc2)cc1 | – | > 10 | > 1 | 37 | 0 | 3 | – | 78 | 0 | 9 | 86 | – | – | > 1 | 118 | – | – | – | –
9 | CC/C(=C(/c1ccccc1)c1ccc(OCCN(C)C)cc1)c1ccccc1 | – | – | – | – | 100 | 79 | – | – | – | – | – | – | 30 | – | 36 | – | – | – | 36
10 | CC(C)Oc1ccc(/C(=C(/C#N)c2ccccc2)c2ccc(O)cc2)cc1 | – | – | – | – | 22 | 57 | – | – | – | – | – | – | 94 | – | – | – | – | – | 170
11 | NCC(=C(c1ccc(O)cc1)c1ccc(O)cc1)c1ccccc1 | – | – | 0.00014 | 24 | 76 | 19 | 9.7 | 20 | 20 | 20 | 53 | – | – | – | 78 | – | – | – | –
12 | COc1ccc(/C(=C(/C#N)c2ccccc2)c2ccc(O)cc2)cc1 | – | – | – | – | 25 | 13 | – | – | – | – | – | – | 100 | – | 100 | – | – | – | 100
13 | CCN(CC)CCOc1ccc(/C(=C(/C#N)c2ccccc2)c2ccc(O)cc2)cc1 | – | – | – | – | 16 | 77 | – | – | – | – | – | – | 2 | – | 20 | – | – | – | 20
14 | Cc1ccc(/C(=C(\C#N)c2ccccc2)c2ccc(O)cc2)cc1 | 119 | – | – | – | 53 | 60 | – | – | – | – | – | 87 | 87 | – | – | – | – | – | –
15 | CC(C)C=C(c1ccc(O)cc1)c1ccc(O)cc1 | – | – | 0.018 | 40 | 65 | 22 | 58 | 95 | 5 | 8.4 | 70 | – | – | – | – | – | – | – | –
